pIC50, pKi: −log10 of the molar value.
Tests used:
Rattus norvegicus = test: Antidepressant-like activity in Wistar rat assessed as decrease in immobility time at 10 mg/kg, po administered at 1, 5, 23.5 hrs prior to testing measured for 5 mins by forced swimming test relative to vehicle-treated control; assay type: functional; set-up: scale not given: the % may be the effect or the level left
Plasma = test: Unbound plasma concentration in Sprague-Dawley rat at 30 mg/kg, po measured at 1 hr by LC/MS/MS analysis; assay type: ADME, organism-based; conditions: in vivo
Procedure, shortened: (§1)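 Male SD rats given 30 mg/kg orally (n = 3 per time point), killed at 1 and 3 h. Heparinized blood collected for plasma; brain rinsed in saline, weighed, homogenized in five volumes (w/v) saline. Plasma and brain levels by LC/MS/MS. Kp,uu,brain is the ratio of unbound brain to unbound plasma concentration.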

Glucocorticoid receptor = biological target: T1, Glucocorticoid receptor (Homo sapiens, UniProt P04150); test: Antagonist activity at human glucocorticoid receptor transfected in CHOK1 cells assessed as inhibition of dexamethasone-induced receptor transcriptional activity after 6 hrs by luciferase reporter gene assay; assay type: cell-based, CHO-K1
T1 sequence (P04150 whole entry): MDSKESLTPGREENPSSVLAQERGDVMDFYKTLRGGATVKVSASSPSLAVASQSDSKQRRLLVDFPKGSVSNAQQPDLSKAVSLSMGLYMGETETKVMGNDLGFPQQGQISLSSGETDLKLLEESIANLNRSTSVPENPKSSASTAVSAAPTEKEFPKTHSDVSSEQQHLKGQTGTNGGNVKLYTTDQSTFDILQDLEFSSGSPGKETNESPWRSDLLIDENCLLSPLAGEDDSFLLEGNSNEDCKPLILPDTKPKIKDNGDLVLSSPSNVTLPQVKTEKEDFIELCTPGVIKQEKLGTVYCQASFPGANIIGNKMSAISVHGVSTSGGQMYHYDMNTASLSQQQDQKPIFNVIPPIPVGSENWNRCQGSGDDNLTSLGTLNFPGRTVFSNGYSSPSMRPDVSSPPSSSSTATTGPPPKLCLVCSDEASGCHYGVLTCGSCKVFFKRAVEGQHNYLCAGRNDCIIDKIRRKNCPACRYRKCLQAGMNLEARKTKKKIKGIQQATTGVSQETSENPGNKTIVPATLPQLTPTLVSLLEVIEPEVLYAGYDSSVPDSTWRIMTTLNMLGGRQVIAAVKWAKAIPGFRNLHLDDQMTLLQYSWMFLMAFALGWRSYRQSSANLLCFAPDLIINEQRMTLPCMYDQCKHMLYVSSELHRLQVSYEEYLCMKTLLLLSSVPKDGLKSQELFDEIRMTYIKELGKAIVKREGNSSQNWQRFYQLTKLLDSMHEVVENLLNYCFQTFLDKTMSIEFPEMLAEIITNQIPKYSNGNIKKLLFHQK

[1] = biological target: T2, Mineralocorticoid receptor (Homo sapiens, UniProt P08235); test: Displacement of [3H]-aldosterone from cytosolic fraction of human recombinant mineralocorticoid receptor by scintillation counting analysis
T2 sequence (P08235 whole entry): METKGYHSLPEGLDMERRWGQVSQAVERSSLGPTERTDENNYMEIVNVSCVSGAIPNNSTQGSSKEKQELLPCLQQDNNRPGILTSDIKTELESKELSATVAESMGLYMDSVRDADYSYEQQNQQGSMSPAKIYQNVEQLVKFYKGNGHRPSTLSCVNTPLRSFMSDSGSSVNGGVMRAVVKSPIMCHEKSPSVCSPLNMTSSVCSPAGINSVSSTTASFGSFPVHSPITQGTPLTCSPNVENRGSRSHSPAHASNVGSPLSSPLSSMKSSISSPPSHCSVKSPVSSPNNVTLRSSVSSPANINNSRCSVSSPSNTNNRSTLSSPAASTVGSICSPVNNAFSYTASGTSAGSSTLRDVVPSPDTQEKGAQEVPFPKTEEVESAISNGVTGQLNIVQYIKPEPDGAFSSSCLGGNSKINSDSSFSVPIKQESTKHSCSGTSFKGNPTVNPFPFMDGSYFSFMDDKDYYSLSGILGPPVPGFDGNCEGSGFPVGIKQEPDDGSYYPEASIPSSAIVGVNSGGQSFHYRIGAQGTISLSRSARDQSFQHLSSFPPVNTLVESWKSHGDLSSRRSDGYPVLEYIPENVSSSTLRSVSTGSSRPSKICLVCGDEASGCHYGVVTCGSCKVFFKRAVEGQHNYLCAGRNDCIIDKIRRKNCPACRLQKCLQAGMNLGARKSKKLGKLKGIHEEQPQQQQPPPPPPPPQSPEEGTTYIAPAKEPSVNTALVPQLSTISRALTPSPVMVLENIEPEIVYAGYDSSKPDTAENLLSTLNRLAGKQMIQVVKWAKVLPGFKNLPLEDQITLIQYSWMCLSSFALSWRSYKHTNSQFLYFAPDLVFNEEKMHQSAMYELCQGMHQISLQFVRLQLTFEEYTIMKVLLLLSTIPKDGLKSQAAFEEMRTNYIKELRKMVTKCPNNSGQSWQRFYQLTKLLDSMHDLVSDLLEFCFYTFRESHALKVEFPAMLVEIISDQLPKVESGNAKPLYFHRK

[2] = Cmax in Sprague-Dawley rat at 1 mg/kg, iv by LC/MS/MS analysis; assay type: ADME, organism-based; set-up: dose 1 mg/kg, route intravenous; conditions: in vivo
Procedure, shortened: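 Single intravenous dose to male Sprague–Dawley rats (n = 4). Jugular vein blood drawn at 0.05, 0.25, 0.5, 1, 2, 4, 8 and 24 h, heparin anticoagulant, plasma separated by centrifugation. Plasma drug level measured by LC/MS/MS.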

Estrogen receptor = Estrogen receptor (Homo sapiens, UniProt P03372); test: Displacement of fluormone ES2 from human recombinant estrogen receptor-alpha expressed in insect Sf9 cells after 120 mins by fluorescence polarization assay
Procedure, shortened: (§2)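 Assay run at Cerep. Fluorescence polarization with Fluormone ES2 tracer, using recombinant human ERα expressed in Sf9 cells and ERβ expressed in Hi5 cells.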

Estrogen receptor beta = Estrogen receptor beta (Homo sapiens, UniProt Q92731); test: Displacement of fluormone ES2 from human recombinant estrogen receptor-beta expressed in insect Hi5 cells after 120 mins by fluorescence polarization assay; set-up: species or system BTI-TN-5B1-4; procedure, shortened: as §2
[3] = Unbound brain to plasma concentration ratio in Sprague-Dawley rat at 30 mg/kg, po measured at 1 hr by LC/MS/MS analysis; assay type: ADME, organism-based; conditions: brain and plasma, read-out: K(p,uu,brain); procedure, shortened: as §1

Estrogen receptor, sequence (P03372 whole entry, looked up): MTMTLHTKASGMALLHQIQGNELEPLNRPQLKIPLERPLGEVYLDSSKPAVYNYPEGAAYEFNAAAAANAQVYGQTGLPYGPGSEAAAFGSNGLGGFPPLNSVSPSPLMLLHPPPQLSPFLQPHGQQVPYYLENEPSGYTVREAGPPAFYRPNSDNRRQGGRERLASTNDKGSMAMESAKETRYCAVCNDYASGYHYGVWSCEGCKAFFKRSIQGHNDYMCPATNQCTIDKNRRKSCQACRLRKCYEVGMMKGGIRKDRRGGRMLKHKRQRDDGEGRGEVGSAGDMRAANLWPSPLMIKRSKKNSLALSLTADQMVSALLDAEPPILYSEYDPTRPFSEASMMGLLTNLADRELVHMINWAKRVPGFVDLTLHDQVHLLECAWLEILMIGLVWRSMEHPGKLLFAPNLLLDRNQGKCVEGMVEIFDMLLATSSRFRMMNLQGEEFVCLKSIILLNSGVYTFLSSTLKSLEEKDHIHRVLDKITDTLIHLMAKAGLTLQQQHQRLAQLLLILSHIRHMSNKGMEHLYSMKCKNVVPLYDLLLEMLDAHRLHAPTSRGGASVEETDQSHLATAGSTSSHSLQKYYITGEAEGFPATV
Estrogen receptor beta, sequence (Q92731 whole entry): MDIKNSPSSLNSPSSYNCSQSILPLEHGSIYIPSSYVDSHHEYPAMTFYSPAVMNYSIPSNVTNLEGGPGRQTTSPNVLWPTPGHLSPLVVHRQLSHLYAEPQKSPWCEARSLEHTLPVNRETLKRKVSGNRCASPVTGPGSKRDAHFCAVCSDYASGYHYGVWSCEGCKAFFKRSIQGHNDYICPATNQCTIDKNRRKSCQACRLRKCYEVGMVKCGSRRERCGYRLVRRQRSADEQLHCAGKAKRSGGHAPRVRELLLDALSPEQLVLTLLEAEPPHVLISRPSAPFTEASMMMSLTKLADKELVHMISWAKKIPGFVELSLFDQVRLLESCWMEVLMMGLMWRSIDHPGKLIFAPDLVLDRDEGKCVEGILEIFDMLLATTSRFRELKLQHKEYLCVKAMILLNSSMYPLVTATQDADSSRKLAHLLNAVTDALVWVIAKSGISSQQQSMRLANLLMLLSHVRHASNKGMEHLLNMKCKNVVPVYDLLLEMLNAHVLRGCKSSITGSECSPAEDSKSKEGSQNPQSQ

Cc1noc(C)c1-c1cc2c(c3c1CCC3)NC(C)(C)C(=O)C2(C)C
Activity (Rattus norvegicus): 89.1% | Cp(f) (Plasma): 14.1 nM | pIC50 (Glucocorticoid receptor): 7.52 | pKi [1]: < 5.52 | Cmax [2]: 633 ng/mL | pKi (Estrogen receptor): < 5.64 | pKi (Estrogen receptor beta): < 5.64 | Kp uu at 1 h [3]: 1.8

— ChEMBL document CHEMBL3580565, “Synthesis and Biological Evaluation of Cyclopentaquinoline Derivatives as Nonsteroidal Glucocorticoid Receptor Antagonists” (J Med Chem, 2015)
